# Measurements taken from article PMC7482441 (Pharmacological Research, 2020).
# Key:
# IGFBP1 = experiment: Circulating biomarker, baseline vs 4-week treatment; assay type: in vivo, human; details: 20 DMD patients, OLink, p-value 1.7e-8, FDR 4e-6
# [1] = test system: TR (Transferrin receptor); experiment: as above; assay type: in vivo, human; details: 20 DMD patients, OLink, p-value 3.0e-6, FDR 0.0004
# SCGB3A2 = experiment: as above; assay type: in vivo, human; details: 20 DMD patients, OLink, p-value 1.3e-5, FDR 0.001
# CCL15 = experiment: as above; assay type: in vivo, human; details: 20 DMD patients, OLink, p-value 0.0003, FDR 0.17
# KLK6 = experiment: as above; assay type: in vivo, human; details: 20 DMD patients, OLink, p-value 0.0004, FDR 0.20
# FAS = experiment: as above; assay type: in vivo, human; details: 20 DMD patients, OLink, p-value 0.0007, FDR 0.24
# MCP1 = experiment: as above; assay type: in vivo, human; details: 20 DMD patients, OLink, p-value 0.0016, FDR 0.39
# MB (Myoglobin) = experiment: as above; assay type: in vivo, human; details: 20 DMD patients, OLink, p-value 0.0036, FDR 0.79
# IGFBP6 = experiment: as above; assay type: in vivo, human; details: 20 DMD patients, OLink, p-value 0.0044, FDR 0.89
# skeletal muscle = experiment: NMRI of skeletal muscle; assay type: in vivo, human; details: dose escalation, 4-week treatment
# Summary of the method: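 NMRI of both lower limbs was acquired locally at baseline and week 4 of oral treatment (50–300 mg TID, 4 ascending-dose cohorts). Indices were water T2 and fat fraction in skeletal muscle. Descriptive statistics were produced per cohort.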
# UMX 101 hamsters = details: lifelong preventive treatment; cited from earlier work
# [2] = test system: Golden Retriever muscular dystrophy (GRMD) dogs; details: treatment in a preventing setting; cited from earlier work
# animal models = details: cited from earlier work
# [3] = test system: sodium-proton exchanger isoform 1 (NHE-1); details: cited from earlier work
compound,measurement,setting,value
[H]/N=C(\N)NC(=O)c1cc(S(C)(=O)=O)c(S(C)(=O)=O)cc1C [Rimeporide],"IGFBP1: Term (TRT, linear mixed effect model, Day 28 vs Day 0)",IGFBP1,−2.7123
same,"TR: Term (TRT, linear mixed effect model, Day 28 vs Day 0)",[1],0.5252
same,"SCGB3A2: Term (TRT, linear mixed effect model, Day 28 vs Day 0)",SCGB3A2,−0.5466
same,"CCL15: Term (TRT, linear mixed effect model, Day 28 vs Day 0)",CCL15,−0.4489
same,"KLK6: Term (TRT, linear mixed effect model, Day 28 vs Day 0)",KLK6,−0.2612
same,"FAS: Term (TRT, linear mixed effect model, Day 28 vs Day 0)",FAS,−0.2823
same,"MCP1: Term (TRT, linear mixed effect model, Day 28 vs Day 0)",MCP1,−0.5675
same,"MB: Term (TRT, linear mixed effect model, Day 28 vs Day 0)",MB (Myoglobin),−0.6763
same,"IGFBP6: Term (TRT, linear mixed effect model, Day 28 vs Day 0)",IGFBP6,−0.3144
same,NMRI indices in skeletal muscle,skeletal muscle,No notable change
same,mortality,UMX 101 hamsters,dramatic reduction in mortality
same,cardioprotection,[2],confirmed the cardioprotective role
same,exposure/concentration range with an efficacious response,animal models,500 to 2500 ng/mL
same,NHE-1 inhibition,[3],potent and selective inhibitor
